# Source: ChEMBL document CHEMBL3745653, “Honokiol for the Treatment of Neonatal Pain and Prevention of Consequent Neurobehavioral Disorders” (J Nat Prod, 2015)
# The source made the active and inactive calls.
# Legend:
# Rattus norvegicus [1] = test: Antinociceptive activity in formalin-induced Wistar rat pups pain model assessed as decrease in thermal hyperalgesia at 10 mg/kg, ip administered daily from postnatal day 4 to day 6 prior to formalin challenge followed by further compound administration every other day until postnatal day 17 to day 21 by hot plate test; assay type: functional, organism-based
# Method in brief: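 Chronic severe pain model: 5% formalin (10 μL sc) or saline injected into each paw in sequence at 1 h intervals, daily P4−P6. Honokiol or corn oil ip before insult each day, then every other day until P21. Latency to jump on a 55 ± 2 °C hot plate, cutoff 30 s. Three readings at least 15 min apart averaged per animal. Blinded, mean ± SEM.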
# Rattus norvegicus [2] = test: Antinociceptive activity in formalin-induced Wistar rat pups pain model assessed as downregulation of c-Fos expression in thalamus at 10 mg/kg, ip administered on postnatal day 7 measured after 3 days post formalin challenge by immunohistochemical staining assay relative to control; assay type: functional, organism-based
# Method in brief: (§1)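 c-Fos immunohistochemistry on brain sections from P7 rats after the 3-day formalin or control protocol. Sections fixed in formalin, treated with 0.3% H2O2, blocked in 1% fish gel, then anti-c-Fos 1:500 for 24 h and biotinylated IgG. Six 20 μm sections ≥90 μm apart per animal, each with six random 20× fields counted. n = 6−8 per group.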
# Rattus norvegicus [3] = test: Antinociceptive activity in formalin-induced Wistar rat pups pain model assessed as downregulation of c-Fos expression in hippocampus at 10 mg/kg, ip administered on postnatal day 7 measured after 3 days post formalin challenge by immunohistochemical staining assay relative to control; assay type: functional, organism-based; method in brief: as §1
# Rattus norvegicus [4] = test: Antinociceptive activity in Wistar rat pups assessed as flinching at 10 mg/kg, ip administered 1 hr on postnatal day 7 prior to formalin challenge measured for 60 secs at 5 mins interval for 60 mins; assay type: functional, organism-based
# Method in brief: (§2)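 Honokiol in corn oil (vehicle alone as control) given ip 1 h before intraplantar sc injection of 5% formalin (10 μL) or saline into the left forepaw. Recuperation behaviours (paw licking, lifting, flinching, rolling) scored for 60 s at 5 min intervals over 60 min. Phase I at 5 min, phase II tonic period 5−60 min. Blinded observers, n = 8 per group, mean ± SEM.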
# Rattus norvegicus [5] = test: Antinociceptive activity in formalin-induced Wistar rat pups pain model assessed as decrease in recuperation time at 10 mg/kg, ip administered 1 hr on postnatal day 7 prior to formalin challenge; assay type: functional; method in brief: as §2
# Rattus norvegicus [6] = test: Antinociceptive activity in formalin-induced Wistar rat pups pain model assessed as improved exploratory behavior at 10 mg/kg, ip administered 1 hr on postnatal day 7 prior to formalin challenge measured on postnatal day 21 by defensive withdrawal test; assay type: functional, organism-based
# Method in brief: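 Defensive withdrawal at P21, during the dark cycle, after the neonatal formalin or saline insult with ip honokiol or corn oil. Habituation to the 50 × 50 × 50 cm open field for 10 min without the chamber. Animals then started in a dark chamber along the wall. Latency measured until all four paws were outside the chamber. Blinded, mean ± SEM.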
# Rattus norvegicus [7] = test: Antinociceptive activity in Wistar rat pups assessed as rolling at 10 mg/kg, ip administered 1 hr on postnatal day 7 prior to formalin challenge measured for 60 secs at 5 mins interval for 60 mins; assay type: functional, organism-based; method in brief: as §2
# Rattus norvegicus [8] = test: Antinociceptive activity in Wistar rat pups assessed as paw-licking at 10 mg/kg, ip administered 1 hr on postnatal day 7 prior to formalin challenge measured for 60 secs at 5 mins interval for 60 mins; assay type: functional, organism-based; method in brief: as §2
# Rattus norvegicus [9] = test: Antinociceptive activity in formalin-induced Wistar rat pups pain model assessed as increased in discrimination ratio at 10 mg/kg, ip administered 1 hr on postnatal day 7 prior to formalin challenge measured on postnatal day 21 by novel object recognition test
# Rattus norvegicus [10] = test: Toxicity in formalin-induced Wistar rat pups pain model assessed as change in exploratory behavior by measuring distance travelled at 10 mg/kg, ip administered 1 hr […] prior to formalin challenge measured for 5 mins on postnatal day 21 by open field test; assay type: organism-based; settings: in vivo
# Method in brief: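 Open-field test at P21 during the dark cycle, 1 h after ip honokiol or corn oil. Rats explored a 50 × 50 × 50 cm box for 5 min under video tracking, and total distance travelled was calculated. n = 3 or 4 per group.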
# Rattus norvegicus [11] = test: Antinociceptive activity in Wistar rat pups assessed as paw-lifting at 10 mg/kg, ip administered 1 hr on postnatal day 7 prior to formalin challenge measured for 60 secs at 5 mins interval for 60 mins; assay type: functional, organism-based; method in brief: as §2
# Rattus norvegicus [12] = test: Antinociceptive activity in formalin-induced Wistar rat pups pain model assessed as upregulation of substance P receptor expression in alveus at 10 mg/kg, ip administered 1 hr on postnatal day 7 prior to formalin challenge measured on postnatal day 21 by immunohistochemical staining assay relative to control; assay type: functional, organism-based
# Method in brief: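 Substance P receptor immunostaining at P21, 14 days after the 3-day formalin or saline protocol with ip honokiol or corn oil. Sections fixed in formalin then cold methanol, 0.2% Triton under 3 min, 1% fish gel block 1 h, primary antibody 24 h, then secondary. Positive cells counted in the hippocampal alveus, mean ± SEM.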
structure (smiles),measurement,setting,value
C=CCc1ccc(O)c(-c2ccc(O)c(CC=C)c2)c1 [HONOKIOL],Activity,Rattus norvegicus [1],Active
same,Activity,Rattus norvegicus [2],Active
same,Activity,Rattus norvegicus [3],Active
same,Activity,Rattus norvegicus [4],Active
same,Time,Rattus norvegicus [5],30 min
same,Activity,Rattus norvegicus [6],Active
same,Activity,Rattus norvegicus [7],Active
same,Activity,Rattus norvegicus [8],Active
same,Activity,Rattus norvegicus [9],Active
same,Activity,Rattus norvegicus [10],4000 mm
same,Activity,Rattus norvegicus [11],Active
same,Activity,Rattus norvegicus [12],Active
